A short description of series [1]: melting temperature; fluorescence melt of hairpins on a sequencing array, two-state fit, raised by 9.35 °C to match UV melts. The conditions noted are these: sodium 0.088 M. Summed up: (§1)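 With Cy3 and quencher oligos annealed, library hairpins on a sequenced MiSeq flow cell were imaged for Cy3 fluorescence in 50 mM Na-HEPES pH 8.0, 25 mM NaCl, in 2.5 °C steps up to 60 °C. Melting temperature and folding enthalpy were derived from bootstrapped two-state fits of signals normalised to pre-quench Cy3 and to control constructs. Four replicates were combined by inverse variance, with fitted temperatures raised by 9.35 °C to match UV melts.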

A short description of series [2]: folding enthalpy; higher = less favourable; fluorescence melt of hairpins on a sequencing array, two-state fit. Particulars: sodium 0.088 M. The essentials: as §1

Turning to GTGTACCGAAAGGTCCAC (((.(((....))).))), the Tm in series [1] turned out to be 48.1 °C. In addition, the folding enthalpy in series [2] is -31 kcal/mol.

As to GTGTACGAAAGTAAACAC ((((((....)))..))), the Tm in series [1] was found to be 42.6 °C. The folding enthalpy in series [2] was -25.1 kcal/mol.

For GTGTACGAAAGTAGCAC ((((((....))).))), in series [1], the Tm amounted to 42.9 °C. Besides, in series [2], the folding enthalpy is -23.6 kcal/mol.

With GTGTACGAAAGTAGTCAC ((((((....)))..))), in series [1], the Tm is 30.9 °C. Moreover, the folding enthalpy in series [2] is -12.2 kcal/mol.

On to GTGTACGGAAACGTGCAC (((.(((....))).))), for which the Tm in series [1] was 55.3 °C. Also, the folding enthalpy in series [2] was -28.3 kcal/mol.

Consider GTGTAGCGAAAGCTCCAC (((.(((....))).))), for which the Tm in series [1] was determined as 48 °C. Further, in series [2], the folding enthalpy was -31.7 kcal/mol.

Take GTGTAGCGAAAGCTTCAC (((.(((....))).))): the Tm in series [1] turned out to be 51.8 °C. For the same sequence, the folding enthalpy in series [2] was -32 kcal/mol.

GTGTAGGCGAAAGCCCAC (((..(((....)))))): the Tm in series [1] was 44.5 °C. Moreover, the folding enthalpy in series [2] is -17.4 kcal/mol.

In the case of GTGTAGGGAAACCTATGC (..((((....))))..), in series [1], the Tm is 30.9 °C. Moreover, the folding enthalpy in series [2] is -12.2 kcal/mol.

Take GTGTAGGGAAACCTGCAC (((.(((....))).))): in series [1], the Tm turned out to be 50.3 °C. Further, the folding enthalpy in series [2] is -29.7 kcal/mol.

For GTGTATGGAAACACACAC ((((.((....)).)))), in series [1], the Tm worked out at 38.1 °C. The folding enthalpy in series [2] was -26.1 kcal/mol.

For GTGTATGGAAACATACAC (((((((....))))))), the Tm in series [1] was 57.2 °C. Also, the folding enthalpy in series [2] was -42 kcal/mol.

On to GTGTCAGGAAACTGGCAC (((.(((....))).))), for which, in series [1], the Tm came to 54.4 °C. Further, the folding enthalpy in series [2] is -39.4 kcal/mol.

GTGTCATCGAAAGATCAC (((..(((....)))))): in series [1], the Tm was 32.4 °C. The folding enthalpy in series [2] is -17.1 kcal/mol.

With GTGTCCGAAAGGAGTCAC ((((((....)))..))), in series [1], the Tm was 35 °C. Also, the folding enthalpy in series [2] is -19.1 kcal/mol.

With GTGTCCGAAAGGATGCAC ((((((....)))..))), in series [1], the Tm came out at 42.9 °C. In addition, the folding enthalpy in series [2] was -15.8 kcal/mol.

In the case of GTGTCCGAAAGGATTCAC ((((((....)))..))), the Tm in series [1] worked out at 35.3 °C. The folding enthalpy in series [2] was -16.3 kcal/mol.

As to GTGTCCGGAAACGGATAC ((.((((....)))).)), in series [1], the Tm was determined as 53.3 °C. Besides, the folding enthalpy in series [2] was -38.6 kcal/mol.

For the sequence GTGTCGCCGAAAGGCCAC (((..(((....)))))), in series [1], the Tm came to 44.4 °C. Also, the folding enthalpy in series [2] is -15 kcal/mol.

On to GTGTCGCGAAAGCGTCAC (((.(((....))).))), for which the Tm in series [1] stood at 63 °C. In series [2], the folding enthalpy was -31.9 kcal/mol.

For GTGTCTGGAAACGGACAC (((((.(....).))))), in series [1], the Tm was 54 °C. Further, the folding enthalpy in series [2] is -41.3 kcal/mol.

With GTGTGAACGAAAGTTCAC (((..(((....)))))), in series [1], the Tm came out at 65.6 °C. In addition, the folding enthalpy in series [2] is -12.9 kcal/mol.

Consider GTGTGAGGAAACTTACGC (.((.((....)).)).), for which the Tm in series [1] was 33.7 °C. In addition, in series [2], the folding enthalpy was -17.7 kcal/mol.

In the case of GTGTGAGGAAACTTGCAC (((..((....))..))), the Tm in series [1] came to 35.1 °C. Besides, in series [2], the folding enthalpy was -28 kcal/mol.

GTGTGCGAAAGCACGCAC ((((((....)))..))): in series [1], the Tm was determined as 61.1 °C. In series [2], the folding enthalpy was -9.49 kcal/mol.

With GTGTGCGAAAGCATTCAC ((((((....)))..))), the Tm in series [1] was found to be 38.3 °C. Besides, the folding enthalpy in series [2] is -15.8 kcal/mol.

For GTGTGCGGAAACACACAC (((((.(....).))))), the Tm in series [1] turned out to be 51.8 °C. For the same sequence, the folding enthalpy in series [2] was -36.2 kcal/mol.

On to GTGTGCGGAAACGCGCAC (((.(((....))).))), for which the Tm in series [1] was 67.7 °C. The folding enthalpy in series [2] is -27.7 kcal/mol.

As for GTGTGGGGAAACCTACGC (.((.((....)).)).), the Tm in series [1] is 39.2 °C. Also, the folding enthalpy in series [2] is -24.1 kcal/mol.

GTGTGTCGAAAGACTCAC (((.(((....))).))): the Tm in series [1] is 53.2 °C. Moreover, in series [2], the folding enthalpy was -40.9 kcal/mol.

As for GTGTGTGGAAACGTACAC ((((..(....)..)))), the Tm in series [1] was determined as 42 °C. The folding enthalpy in series [2] is -23.5 kcal/mol.

In the case of GTGTTACGAAAGTACCAC (((.(((....))).))), the Tm in series [1] is 43.2 °C. Further, the folding enthalpy in series [2] was -29.4 kcal/mol.

Consider GTGTTAGAAATAACAC ((((((....)))))), for which the Tm in series [1] was found to be 47.1 °C. In addition, the folding enthalpy in series [2] was -28.6 kcal/mol.

For GTGTTAGGAAACTAGCAC (((.(((....))).))), in series [1], the Tm came out at 42.9 °C. In addition, the folding enthalpy in series [2] was -31.2 kcal/mol.

Take GTGTTCGAAAGAACCCAC ((((((....)))..))): the Tm in series [1] was determined as 33.1 °C. Moreover, the folding enthalpy in series [2] was -11.7 kcal/mol.

Turning to GTGTTCGAAAGAATGCAC ((((((....)))..))), in series [1], the Tm was 33.5 °C. Moreover, the folding enthalpy in series [2] was -19.1 kcal/mol.

Source of the values: the array DNA melting data of Ke et al. (doi:10.1101/2024.01.08.574731).
